From PubChem
This is a sample that favours compounds with a hit; in the whole collection about 2.8% have one here.
Wee1 degr inh: blocks degradation of human Wee1 kinase; 1.2% of 220,000 active; P30291; reporter increase, % at 5 µM; HeLa Luc-Wee1K328M stability, luciferase luminescence; 100% = proteasome inhibitor MG132 effect;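 active means activation above the mean of all tested compounds plus 3 SD, set per screening run, cut at about 8.8% in these data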;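 further: cells exposed to compound for 20 h before luminescence read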
14-3-3 Bad PPI: disrupts binding of bovine 14-3-3 zeta to phospho-Bad peptide; 0.71% of 220,000 active; inhibition, % at 21.7 µM; AID 781; TR-FRET 14-3-3zeta/Dy647-pBad peptide displacement, 1 h;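 active means inhibition above about 70%, limit read from the data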
Target sequence (P63103 whole entry, looked up): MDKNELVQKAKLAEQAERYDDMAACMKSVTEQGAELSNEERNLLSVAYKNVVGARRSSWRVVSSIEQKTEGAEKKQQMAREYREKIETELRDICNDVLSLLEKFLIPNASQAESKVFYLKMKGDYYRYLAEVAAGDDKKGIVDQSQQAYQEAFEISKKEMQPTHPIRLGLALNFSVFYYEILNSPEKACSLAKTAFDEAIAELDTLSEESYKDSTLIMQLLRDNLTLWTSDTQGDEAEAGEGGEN
p47phox inh: p47phox (human) inhibition | 0.53% of 220,000 active | p47phox/p22phox peptide binding, fluorescence polarization, 2 h | inhibition, % at 24.7 µM | AID 1274
eIF4E-4G inh: blocks eIF4E binding to eIF4G; TR-FRET eIF4E-eIF4GI(517-606) binding, 2 h; inhibition, % at 21.7 µM; 0.37% of 220,000 active; AID 782
RBBP9 inhibitor: human RBBP9 hydrolase inhibition | recombinant RBBP9, FP-Rh probe fluorescence polarization | inhibition, % at 7.94 µM | 0.2% of 220,000 active;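 active means inhibition above the campaign mean of all tested compounds plus 3 SD, cut at about 14% in these data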
Target sequence (O75884 whole entry, looked up): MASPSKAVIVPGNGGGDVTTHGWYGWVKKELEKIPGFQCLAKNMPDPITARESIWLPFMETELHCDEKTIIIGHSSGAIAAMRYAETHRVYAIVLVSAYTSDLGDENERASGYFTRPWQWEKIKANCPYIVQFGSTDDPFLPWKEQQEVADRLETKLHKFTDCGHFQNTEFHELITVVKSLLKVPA
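Test system: recombinant human RBBP9. Quantity: 2.5 µM RBBP9 dispensing solution, before mixing. Detection: FP readout at 525/598 nm. Reagent: Serine-hydrolase probe FP-Rh, 375 nM pre-mixing. Measure: % inhibition. Control set: DMSO-treated enzyme wells and wells lacking RBBP9. Buffer or medium: Tris-NaCl-Pluronic buffer, pH 8.0. Times: preincubation 30 min plus labeling 45 min at 25 °C.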
A number is an active result; [ ] = dose if it differs, or a comment.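 How the source made its calls, unless noted: active means inhibition above about 30% (limit read from the data); inactive means the rest.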

Screening Cc1ccc(NC(=O)N2CCCn3c(SCC(=O)c4ccccc4)nnc32)cc1 returned Wee1 degr inh inactive, 14-3-3 Bad PPI inactive, p47phox inh inactive, eIF4E-4G inh inactive and RBBP9 inhibitor inactive.
Cn1c(=O)c2c(nc(Sc3ncnn3CC(=O)NC(C)(C)C)n2C)n(C)c1=O was read as Wee1 degr inh 10, 14-3-3 Bad PPI inactive, p47phox inh inactive, eIF4E-4G inh inactive and RBBP9 inhibitor inactive.
For Cc1ccc(F)cc1NC(=O)C1CC(=O)N(CCc2ccccc2)C1 (stereo unspecified) the results were Wee1 degr inh inactive, 14-3-3 Bad PPI inactive, p47phox inh inactive, eIF4E-4G inh inactive and RBBP9 inhibitor inactive.
Screening COc1ccccc1/C=C/C=N/N1CCN(Cc2ccc(Cl)cc2)CC1 returned Wee1 degr inh inactive, 14-3-3 Bad PPI 74, p47phox inh inactive, eIF4E-4G inh inactive and RBBP9 inhibitor inactive.
COc1cccc(/C=N/NC(=O)C(=O)N/N=C/c2cccc(OC)c2O)c1O was read as Wee1 degr inh inactive, 14-3-3 Bad PPI inactive, p47phox inh inactive, eIF4E-4G inh inactive and RBBP9 inhibitor inactive.
For O=C(Cn1c2ccccc2c(=O)c2ccccc21)N/N=C/c1ccc(N2CCCC2)c([N+](=O)[O-])c1 the results were Wee1 degr inh inactive, 14-3-3 Bad PPI 98[fluorescence artefact?], p47phox inh inactive, eIF4E-4G inh inactive and RBBP9 inhibitor inactive.
For c1ccc(-c2csc(NC3=NCCCCC3)n2)cc1 the results were Wee1 degr inh inactive, 14-3-3 Bad PPI inactive, p47phox inh inactive, eIF4E-4G inh inactive and RBBP9 inhibitor inactive.
Screening CSc1[nH]c(=O)c(C(=O)O)cc1C#N returned Wee1 degr inh inactive, 14-3-3 Bad PPI 71, p47phox inh inactive, eIF4E-4G inh inactive and RBBP9 inhibitor inactive.
Screening Cc1cc2[nH]c3c(c[n+](C)c4ccccc34)c2cc1C returned Wee1 degr inh inactive, 14-3-3 Bad PPI inactive, p47phox inh 50, eIF4E-4G inh inactive and RBBP9 inhibitor inactive.
For O=C(O)c1ccccc1-n1ncc2c1/C(=C/c1ccc(Cl)cc1)CC2 the results were Wee1 degr inh inactive, 14-3-3 Bad PPI 79, p47phox inh inactive, eIF4E-4G inh inactive and RBBP9 inhibitor inactive.
`COc1cccc(-c2nc(CCl)cs2)c1OC` gave Wee1 degr inh inactive, 14-3-3 Bad PPI inactive, p47phox inh inactive, eIF4E-4G inh inactive and RBBP9 inhibitor inactive.
For O=C(O)CCCn1cc(NC(=O)c2cc(F)c(F)cc2Cl)cn1 the results were Wee1 degr inh inactive, 14-3-3 Bad PPI inactive, p47phox inh inactive, eIF4E-4G inh inactive and RBBP9 inhibitor inactive.
`COc1ccc(Oc2nc(SC)nc3ccsc23)cc1` gave Wee1 degr inh inactive, 14-3-3 Bad PPI inactive, p47phox inh 41, eIF4E-4G inh inactive and RBBP9 inhibitor inactive.
`CCOc1cccc2cc(-c3nnc(NCc4ccc5c(c4)OCO5)s3)c(=O)oc12` gave Wee1 degr inh inactive, 14-3-3 Bad PPI 83[fluorescence artefact?], p47phox inh 67, eIF4E-4G inh inactive and RBBP9 inhibitor inactive.
Screening c1ccc(Cn2ncc3c(N4CCCCC4)ncnc32)cc1 returned Wee1 degr inh inactive, 14-3-3 Bad PPI 74, p47phox inh inactive, eIF4E-4G inh inactive and RBBP9 inhibitor inactive.
`CCC(C)NC(=O)CSc1nc2cc3c(cc2c(=O)n1Cc1ccco1)OCO3` (stereo unspecified) gave Wee1 degr inh inactive, 14-3-3 Bad PPI inactive, p47phox inh 30.1, eIF4E-4G inh inactive and RBBP9 inhibitor inactive.
O=C(NNC1CC(=O)N(c2ccc(Br)cc2)C1=O)c1ccco1 (stereo unspecified) was read as Wee1 degr inh inactive, 14-3-3 Bad PPI inactive, p47phox inh inactive, eIF4E-4G inh inactive and RBBP9 inhibitor inactive.
`O=C(NCCNc1nccc(C(F)(F)F)n1)c1cccs1` gave Wee1 degr inh 9.2, 14-3-3 Bad PPI inactive, p47phox inh inactive, eIF4E-4G inh inactive and RBBP9 inhibitor inactive.
For CC(=O)c1cccc(N(C(=O)c2cnccn2)C(C(=O)NCc2ccccc2)c2ccco2)c1 (stereo unspecified) the results were Wee1 degr inh inactive, 14-3-3 Bad PPI inactive, p47phox inh inactive, eIF4E-4G inh inactive and RBBP9 inhibitor inactive.
For CCOC(=O)C1CCN(c2nc(-c3ccccc3)nc3c2oc2ccccc23)CC1 the results were Wee1 degr inh inactive, 14-3-3 Bad PPI 81, p47phox inh inactive, eIF4E-4G inh inactive and RBBP9 inhibitor inactive.
Screening O=C(CN1CCN(Cc2ccc(Cl)cc2)CC1)N/N=C/c1c[nH]c2ccccc12 returned Wee1 degr inh inactive, 14-3-3 Bad PPI inactive, p47phox inh inactive, eIF4E-4G inh inactive and RBBP9 inhibitor inactive.
`Cc1ccc(CNC(=O)CC2C(=O)Nc3c2c(=O)n(C)c(=O)n3Cc2ccccc2)cc1` (stereo unspecified) gave Wee1 degr inh inactive, 14-3-3 Bad PPI inactive, p47phox inh inactive, eIF4E-4G inh inactive and RBBP9 inhibitor inactive.
